This is an account of results in ChEMBL document CHEMBL5712076, “A TGFβ-PRMT5-MEP50 axis regulates cancer cell invasion through histone H3 and H4 arginine methylation coupled transcriptional activation and repression” (Oncogene, 2017).

The source made the active and inactive calls. The rule behind the calls is not given here.

Series [1] concerns the target Protein arginine N-methyltransferase 5 (Homo sapiens) (UniProt O14744). The experiment in a line: Inhibition of PRMT5 in TGFbeta1-stimulated human HS578T cells assessed as decrease in H4R3me2s protein expression at 500 nM for 4 days by immunoblot analysis. The series is classed as cell-based. The settings on record: Hs-578T, time 4.0 day. In outline: (§1)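 Immunoblots of A549 or HS578T cells given or not given 10 nM TGFβ1 for 2 days and 500 nM inhibitor for 4 days. Probes were histone methylarginine marks and EMT-related proteins.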
A general note: A western blot detects proteins with antibodies after separation by electrophoresis.

The target is the same in series [2]. Kind of series: Inhibition of PRMT5 in TGFbeta1-stimulated human HS578T cells assessed as decrease in H3R2me2s protein expression at 500 nM for 4 days by immunoblot analysis. It is filed as cell-based. The note with it: Hs-578T, time 4.0 day. A digest of the protocol:
as §1

Series [3] has the same target. Kind of series: Inhibition of PRMT5 in TGFbeta1-stimulated human HS578T cells assessed as decrease in H3R2me1 protein expression at 500 nM for 4 days by immunoblot analysis. The note with it: Hs-578T, time 4.0 day. The series is classed as cell-based. A digest of the protocol:
as §1

For series [4] the target is unchanged. The experiment in a line: Inhibition of PRMT5 in TGFbeta1-stimulated human A549 cells assessed as increase in snail protein expression at 500 nM for 4 days by immunoblot analysis. The series is classed as cell-based. The settings on record: time 4.0 day. A digest of the protocol:
as §1

Series [5] shares this target. Kind of series: Inhibition of PRMT5 in TGFbeta1-stimulated human A549 cells assessed as increase in vimentin protein expression at 500 nM for 4 days by immunoblot analysis. It is filed as cell-based. The note with it: time 4.0 day. A digest of the protocol:
as §1

Series [6] shares this target. Kind of series: Inhibition of PRMT5 in TGFbeta1-stimulated human A549 cells assessed as decrease in decrease in E-cadherin protein expression at 500 nM for 4 days by immunoblot analysis. It is filed as cell-based. The settings on record: time 4.0 day. A digest of the protocol: as §1
The target is the same in series [7]. The experiment in a line: Inhibition of PRMT5 in TGFbeta1-stimulated human A549 cells assessed as decrease in H4R3me2s protein expression at 500 nM for 4 days by immunoblot analysis. The settings on record: time 4.0 day. The series is classed as cell-based. In outline:
as §1

The target is the same in series [8]. The experiment in a line: Inhibition of PRMT5 in TGFbeta1-stimulated human A549 cells assessed as decrease in H3R2me2s protein expression at 500 nM for 4 days by immunoblot analysis. The series is classed as cell-based. The settings on record: time 4.0 day. In outline:
as §1

Series [9] has the same target. The experiment in a line: Inhibition of PRMT5 in TGFbeta1-stimulated human A549 cells assessed as decrease in H3R2me1 protein expression at 500 nM for 4 days by immunoblot analysis. It is filed as cell-based. The settings on record: time 4.0 day. A digest of the protocol: as §1
Series [10] concerns A549. The experiment in a line: Anticancer activity against human A549 cells assessed as decrease in cell invasion at 500 nM for 4 days by crystal violet staining based matrigel assay. The note with it: time 4.0 day. The series is classed as functional. A digest of the protocol: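 A549 cells were exposed to 500 nM for 0 or 4 days, then run in a Matrigel invasion assay through 8 μm porous polycarbonate membranes. Crystal violet-stained invaded cells on the underside were imaged by phase-contrast at 20X and quantified. Three independent experiments, mean ± S.E.M., one-way ANOVA.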

Series [11] deals with Protein arginine N-methyltransferase 5 (Homo sapiens) (UniProt O14744). The experiment in a line: Inhibition of PRMT5 in human A549 cells assessed as decrease in SmD3 methylation at 0.01 to 5 uM for 4 days by immunoblot analysis. The series is classed as cell-based. The settings on record: dose 0.01-5 µM, time 4.0 day. A digest of the protocol:
(§2)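 A549 cells were exposed to 0, 10 nM, 100 nM, 500 nM, 1 μM or 5 μM for 4 days. Lysates were blotted for SYM10 (methylated SmD3) and GAPDH. Extracted histones were blotted for H4R3me2s and H3, with DB71 staining of the histones.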

For series [12] the target is unchanged. Kind of series: Inhibition of PRMT5 in human A549 cells assessed as decrease in histone […] methylation at 0.01 to 5 uM for 4 days by immunoblot analysis. It is filed as cell-based. The note with it: dose 0.01-5 µM, time 4.0 day. A digest of the protocol: as §2
Series [13] relates to A549. The experiment in a line: Cytotoxicity against human A549 cells assessed as decrease in cell viability at 500 nM for 4 days by microscopic analysis. It is filed as functional, cell-based. The note with it: time 4.0 day.
A further series concerns IMR-90. The experiment in a line: Cytotoxicity against human IMR-90 cells assessed as effect on cell viability at 500 nM for 4 days by microscopic analysis. It is filed as toxicity, cell-based. The note with it: imr-90, 96 h, 0.5 µM, time 4 day.
Series [14] concerns the target Protein arginine N-methyltransferase 5 (Homo sapiens) (UniProt O14744). Kind of series: Inhibition of PRMT5 in human IMR-90 cells assessed as effect on SmD3 methylation for 4 days by immunoblot analysis. It is filed as cell-based. The note with it: time 4.0 day.
The target is the same in series [15]. Kind of series: Inhibition of PRMT5 in human IMR-90 cells assessed as effect on histone […] methylation for 4 days by immunoblot analysis. The note with it: time 4.0 day. The series is classed as cell-based.
In series [16] the test system is A549. The experiment in a line: Anticancer activity in human A549 cells assessed as TGFbeta1-induced cell morphology change for 4 days by microscopic analysis. It is filed as functional, cell-based. The note with it: dose 500.0 nM, time 4.0 day. In outline: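 A549 cells were given or not given 500 nM for 4 days and 10 nM TGFβ1 for 2 days. Cell morphology was imaged by microscopy, with inserts at higher magnification.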

For series [17], the system named is A549. Kind of series: Anticancer activity against human A549 cells assessed as decrease in TGFbeta1-induced cell invasion at 500 nM for 4 days by crystal violet staining based matrigel assay. The settings on record: time 4.0 day. It is filed as functional. A digest of the protocol:
(§3)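 Matrigel invasion through 8 μm pores in A549, SK-MES-1 or HS578T cells, with or without 500 nM inhibitor for 4 days and with or without 10 nM TGFβ1 for 2 days. Invaded cells on the membrane underside were stained with crystal violet, imaged by phase-contrast at 20X and counted. Mean ± S.E.M. of three independent experiments; one-way ANOVA.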

A further series concerns NCI-H460. The experiment in a line: Anticancer activity against human NCI-H460 cells assessed as decrease in TGFbeta1-induced cell invasion at 500 nM for 4 days by crystal violet staining based matrigel assay. The series is classed as functional. The settings on record: time 4.0 day.
A further series concerns SK-MES-1. Kind of series: Anticancer activity against human SK-MES-1 cells assessed as decrease in TGFbeta1-induced cell invasion at 500 nM for 4 days by crystal violet staining based matrigel assay. The series is classed as functional. The note with it: time 4.0 day. In outline: as §3
In a further series the test system is NCI-H1339. Kind of series: Anticancer activity against human NCI-H1339 cells assessed as decrease in TGFbeta1-induced cell invasion at 500 nM for 4 days by crystal violet staining based matrigel assay. It is filed as functional. The note with it: time 4.0 day.
Another series has as its system Hs-578T. The experiment in a line: Anticancer activity against human Hs-578T cells assessed as decrease in TGFbeta1-induced cell invasion at 500 nM for 4 days by crystal violet staining based matrigel assay. The series is classed as functional. The settings on record: time 4.0 day. A digest of the protocol: as §3
Series [18] has as its system A549. Kind of series: Anticancer activity against human A549 cells assessed as decrease in cell migration at 500 nM for 4 days by crystal violet staining based matrigel assay. The series is classed as functional. The settings on record: time 4.0 day.

Sequence of Protein arginine N-methyltransferase 5 (Homo sapiens) (O14744 whole entry): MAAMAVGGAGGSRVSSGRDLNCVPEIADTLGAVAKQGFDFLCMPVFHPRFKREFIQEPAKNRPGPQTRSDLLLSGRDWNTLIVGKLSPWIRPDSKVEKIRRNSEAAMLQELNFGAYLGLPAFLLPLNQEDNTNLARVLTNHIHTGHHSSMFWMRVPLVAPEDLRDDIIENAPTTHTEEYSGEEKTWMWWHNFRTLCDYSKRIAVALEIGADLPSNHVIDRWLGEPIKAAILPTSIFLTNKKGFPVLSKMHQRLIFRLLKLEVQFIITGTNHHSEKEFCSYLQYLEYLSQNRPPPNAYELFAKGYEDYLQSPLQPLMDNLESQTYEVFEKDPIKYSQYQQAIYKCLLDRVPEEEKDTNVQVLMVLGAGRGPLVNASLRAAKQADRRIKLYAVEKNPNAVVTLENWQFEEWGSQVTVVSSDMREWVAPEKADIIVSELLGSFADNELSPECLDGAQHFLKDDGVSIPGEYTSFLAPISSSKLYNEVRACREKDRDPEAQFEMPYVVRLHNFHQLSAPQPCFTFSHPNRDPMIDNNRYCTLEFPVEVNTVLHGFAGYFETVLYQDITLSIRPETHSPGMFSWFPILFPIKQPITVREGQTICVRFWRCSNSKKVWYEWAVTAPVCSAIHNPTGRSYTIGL

Take `O=C(NC[C@H](O)CN1CCc2ccccc2C1)c1ccnc(NC2CCC2)c1`: the inhibition result in series [1], in series [2], in series [3], in [4], in series [5] and in [6] was “Active” each time. For the same compound, the inhibition result (in [7]; in series [8]; in series [9]; with A549 [10]; in series [11]; in series [12]) was “Active” each time. Moreover, the inhibition entry in the series on A549 [13], in the series on A549 [17], in the series on NCI-H460, in the series on SK-MES-1, with NCI-H1339 and in the series on Hs-578T was “Active” throughout. Also, in the series on A549 [18], the inhibition result was “Active”. Besides, the Activity result with IMR-90 is on record as “Non-Toxic”. Also, the inhibition entry in series [14] and in series [15] was “inactive” throughout. Also, the result in the series with A549 [16] was Active.
